The test system of series [1] is Vero. The experiment in a line: Cytotoxicity against African green monkey Vero cells up to 25 ug/ml after 48 hrs by neutral red assay relative to control. The series is classed as cell-based. To be noted: chlorocebus sabaeus. In short, it runs like this:
(§1)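 Cells grown in RPMI-1640 with 10% bovine calf serum and amikacin at 37 °C, 5% CO2. Seeded at 25,000 cells/well and grown 24 h, then exposed 48 h to samples diluted in serum-free medium. Viability by Neutral Red; % decrease vs vehicle; IC50 from dose curves. Triplicate runs, mean reported; doxorubicin as positive control.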

The test system of series [2] is BT-549. As to the kind of experiment: Cytotoxicity against human BT549 cells up to 25 ug/ml after 48 hrs by neutral red assay relative to control. It counts as cell-based. To be noted: bt-549, 48 h. In short, it runs like this: as §1
Series [3] relates to KB. The experiment in a line: Cytotoxicity against human KB cells up to 25 ug/ml after 48 hrs by neutral red assay relative to control. It counts as cell-based. In short, it runs like this:
as §1

Series [4] relates to SW1353. The experiment in a line: Antiinflammatory activity in human SW1353 cells assessed as inhibition of PMA-induced NF-kappaB activity up to 25 ug/ml incubated for 30 mins prior to PMA challenge measured after 8 hrs by luciferase reporter gene assay. The series is classed as cell-based. The method in brief: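 SW1353 chondrosarcoma cells grown in DMEM/F12 with 10% FBS at 37 °C, 5% CO2. Cells electroporated with an NF-κB luciferase plasmid (50 μg/mL, 160 V, one 70-ms pulse) and plated at 1.25 × 10⁵ cells/well. After 24 h, compound was added 30 min before PMA (70 ng/mL), then 8 h incubation. Luciferase read-out as % inhibition vs vehicle; IC50 from dose curves. Sp-1 served as a counter-screen.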
Background: In a reporter assay the amount or activity of a reporter protein is the signal.

The subject of series [5] is SK-MEL. The experiment in a line: Cytotoxicity against human SK-MEL cells up to 25 ug/ml after 48 hrs by neutral red assay relative to control. It counts as cell-based. In short, it runs like this: as §1
Series [6] in a line: Cytotoxicity against pig LLC-PK11 cells after 48 hrs by neutral red assay relative to control. It counts as cell-based. The following applies: Sus scrofa, LLC-PK11, 48 h. In short, it runs like this: (§2)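 Cells grown in RPMI-1640 with 10% bovine calf serum and amikacin at 37°C, 5% CO₂. Seeded 25,000 cells/well, grown 24 h, then exposed to compounds diluted in serum-free medium for 48 h. Viability by Neutral Red uptake, % decrease versus vehicle control. IC50 from dose curves, triplicate means. Doxorubicin positive control.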

For series [7], the system named is SK-OV-3. The experiment in a line: Cytotoxicity against human SKOV3 cells up to 25 ug/ml after 48 hrs by neutral red assay relative to control. It counts as cell-based. The following applies: sk-ov-3, 48 h. The method in brief:
as §1

A short description of series [8]: Antiinflammatory activity in human SW1353 cells assessed as inhibition of PMA-induced NF-kappaB activity incubated for 30 mins prior to PMA challenge measured after 8 hrs by luciferase reporter gene assay. It counts as cell-based. In short, it runs like this: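 SW1353 cells in DMEM/F12 with 10% FBS, electroporated with NF-κB luciferase plasmid (160 V, one 70-ms pulse), plated at 1.25 × 10⁵ cells/well. After 24 h, graded compound concentrations added 30 min before PMA 70 ng/mL, then 8 h incubation. Luciferase read-out, % inhibition versus vehicle, IC50 from dose curves. Sp-1 reporter served as nonspecific control.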

The nature of series [9]: Cytotoxicity against pig LLC-PK11 cells up to 25 ug/ml after 48 hrs by neutral red assay relative to control. It counts as cell-based, Sus scrofa. To be noted: llc-pk11, 48 h. In short, it runs like this: as §1
The test system of series [10] is Vero. The experiment in a line: Cytotoxicity against African green monkey Vero cells after 48 hrs by neutral red assay relative to control. The following applies: chlorocebus sabaeus. It counts as cell-based. In short, it runs like this: as §2
Series [11] addresses T1, Nitric oxide synthase, inducible (Mus musculus) (UniProt P29477).
T1 sequence (whole entry): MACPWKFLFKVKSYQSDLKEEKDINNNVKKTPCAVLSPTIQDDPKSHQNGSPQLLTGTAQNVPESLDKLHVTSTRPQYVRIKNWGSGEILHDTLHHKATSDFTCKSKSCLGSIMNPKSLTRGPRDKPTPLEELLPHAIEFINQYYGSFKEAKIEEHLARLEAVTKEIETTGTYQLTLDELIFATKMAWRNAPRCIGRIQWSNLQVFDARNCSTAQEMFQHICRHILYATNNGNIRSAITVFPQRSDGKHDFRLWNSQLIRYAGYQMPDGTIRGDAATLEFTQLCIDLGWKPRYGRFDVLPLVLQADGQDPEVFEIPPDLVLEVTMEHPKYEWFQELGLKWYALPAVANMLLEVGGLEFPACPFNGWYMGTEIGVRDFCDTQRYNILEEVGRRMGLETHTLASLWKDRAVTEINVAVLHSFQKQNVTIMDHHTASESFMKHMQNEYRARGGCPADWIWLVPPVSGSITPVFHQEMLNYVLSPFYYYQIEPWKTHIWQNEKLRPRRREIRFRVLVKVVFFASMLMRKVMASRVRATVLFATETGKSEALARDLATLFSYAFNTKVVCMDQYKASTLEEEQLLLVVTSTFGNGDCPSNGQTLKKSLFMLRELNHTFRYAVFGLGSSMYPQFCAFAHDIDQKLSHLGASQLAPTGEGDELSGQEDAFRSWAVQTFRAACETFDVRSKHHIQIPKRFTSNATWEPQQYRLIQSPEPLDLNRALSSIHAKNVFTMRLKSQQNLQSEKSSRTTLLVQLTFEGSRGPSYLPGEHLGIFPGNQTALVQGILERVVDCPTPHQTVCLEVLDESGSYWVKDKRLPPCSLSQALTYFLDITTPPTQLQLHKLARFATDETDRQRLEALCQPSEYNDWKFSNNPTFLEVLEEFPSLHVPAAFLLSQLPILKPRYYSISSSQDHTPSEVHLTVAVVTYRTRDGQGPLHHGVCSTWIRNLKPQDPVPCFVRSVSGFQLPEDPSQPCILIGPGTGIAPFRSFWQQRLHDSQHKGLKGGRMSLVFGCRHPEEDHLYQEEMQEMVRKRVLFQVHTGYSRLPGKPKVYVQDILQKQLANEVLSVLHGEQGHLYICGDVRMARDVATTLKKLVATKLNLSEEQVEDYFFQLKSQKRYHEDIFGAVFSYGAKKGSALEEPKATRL
The experiment in a line: Antiinflammatory activity in mouse RAW264.7 cells assessed as inhibition of LPS-induced iNOS activity up to 25 ug/ml incubated for 30 mins prior to LPS challenge measured after 24 hrs by Griess assay. The series is classed as cell-based. In short, it runs like this: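 RAW264.7 macrophages seeded at 50,000 cells/well and grown 24 h to ≥75% confluency. Compounds in serum-free medium added 30 min before LPS (5 μg/mL), then 24 h incubation. Nitrite in the supernatant measured with Griess reagent.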
For orientation: The Griess reaction detects nitrite, a stable product of nitric oxide.

For orientation: IC50 means the concentration that inhibits the measured activity by half.

Active and inactive are the calls of the source. The calls are words filed in the database; no cut-off is given here.

As for `O=c1sc2ccccc2n1CCCN1CCN(CCCn2c(=O)sc3ccccc32)CC1`, the Activity entry in series [1], in [2], in series [3], in [5] and in series [7] was “Non-toxic” in each case. Also, the inhibition result in series [4] was “inactive”. The same compound came in with an IC50 in series [6] of 23.5 µM.

Regarding `O=c1sc2ccccc2n1CCCCCN1CCN(CCn2c(=O)sc3ccccc32)CC1`, the Activity entry in [2], in series [3], in series [9], in [5] and in series [7] was “Non-toxic” in each case. Also, the half-inhibitory concentration (IC50) in series [8] came to 1.71 µM; in series [10] it was 23.8 µM.

Take `O=c1sc2ccccc2n1CCCCN1CCN(CCCn2c(=O)sc3ccccc32)CC1`: the Activity entry in series [1], in series [2], in series [3], in series [5] and in series [7] was “Non-toxic” each time. The 50% inhibitory concentration (IC50) in series [8] amounted to 1.71 µM; in series [6], 19.2 µM.

Take `O=c1oc2ccccc2n1CCCCN1CCN(CCCn2c(=O)oc3ccccc32)CC1`: the Activity result in series [1], in series [2], in series [3], in series [9], in series [5] and in series [7] was “Non-toxic” each time. Moreover, the inhibition entry in series [11] and in [4] was “inactive” each time.

Take `O=c1oc2ccccc2n1CCCCN1CCN(CCn2c(=O)oc3ccccc32)CC1`: the Activity result in series [1], in [2], in series [3], in series [9], in series [5] and in series [7] was “Non-toxic” throughout. In addition, the inhibition entry in series [11] and in [4] was “inactive” throughout.

With `O=c1oc2ccccc2n1CCN1CCN(CCn2c(=O)oc3ccccc32)CC1`, the Activity entry in [1], in series [2], in [3], in series [9], in series [5] and in series [7] was “Non-toxic” throughout. Also, the inhibition entry in [11] and in series [4] was “inactive” throughout.

In the case of `O=c1oc2ccccc2n1CCCCN1CCN(CCCCn2c(=O)oc3ccccc32)CC1`, the Activity entry in [1], in series [2], in series [3], in series [9], in [5] and in series [7] was “Non-toxic” throughout. For the same compound, the inhibition entry in [11] and in series [4] was “inactive” throughout.

Take `O=c1sc2ccccc2n1CCCCN1CCN(CCn2c(=O)sc3ccccc32)CC1`: the Activity result in series [1], in [2], in series [3], in series [9], in series [5] and in [7] was “Non-toxic” in each case. Also, the inhibition entry in series [11] and in series [4] was “inactive” throughout.

`O=c1sc2ccccc2n1CCCN1CCN(CCn2c(=O)sc3ccccc32)CC1`: the Activity entry in [1], in [2], in [3], in [5] and in [7] was “Non-toxic” each time. In addition, the inhibition result in series [11] and in [4] was “inactive” in each case. In addition, it took 24.1 µM to reach half-maximal inhibition in series [6] (IC50).
